Assay results taken from ChEMBL document CHEMBL1799960, “Diadenosine 5',5''-(boranated)polyphosphonate analogues as selective nucleotide pyrophosphatase/phosphodiesterase inhibitors” (J Med Chem, 2010).

Legend:
[1] = target: T1, Ectonucleotide pyrophosphatase/phosphodiesterase family member 3 (Homo sapiens) (UniProt O14638); test: Activity of human NPP3 expressed in COS7 cells assessed as production of p-nitrophenol using Ap5A as the substrate at 100 uM after 30 mins by malachite green reagent method; assay type: cell-based; conditions: COS-7
T1 sequence (whole entry): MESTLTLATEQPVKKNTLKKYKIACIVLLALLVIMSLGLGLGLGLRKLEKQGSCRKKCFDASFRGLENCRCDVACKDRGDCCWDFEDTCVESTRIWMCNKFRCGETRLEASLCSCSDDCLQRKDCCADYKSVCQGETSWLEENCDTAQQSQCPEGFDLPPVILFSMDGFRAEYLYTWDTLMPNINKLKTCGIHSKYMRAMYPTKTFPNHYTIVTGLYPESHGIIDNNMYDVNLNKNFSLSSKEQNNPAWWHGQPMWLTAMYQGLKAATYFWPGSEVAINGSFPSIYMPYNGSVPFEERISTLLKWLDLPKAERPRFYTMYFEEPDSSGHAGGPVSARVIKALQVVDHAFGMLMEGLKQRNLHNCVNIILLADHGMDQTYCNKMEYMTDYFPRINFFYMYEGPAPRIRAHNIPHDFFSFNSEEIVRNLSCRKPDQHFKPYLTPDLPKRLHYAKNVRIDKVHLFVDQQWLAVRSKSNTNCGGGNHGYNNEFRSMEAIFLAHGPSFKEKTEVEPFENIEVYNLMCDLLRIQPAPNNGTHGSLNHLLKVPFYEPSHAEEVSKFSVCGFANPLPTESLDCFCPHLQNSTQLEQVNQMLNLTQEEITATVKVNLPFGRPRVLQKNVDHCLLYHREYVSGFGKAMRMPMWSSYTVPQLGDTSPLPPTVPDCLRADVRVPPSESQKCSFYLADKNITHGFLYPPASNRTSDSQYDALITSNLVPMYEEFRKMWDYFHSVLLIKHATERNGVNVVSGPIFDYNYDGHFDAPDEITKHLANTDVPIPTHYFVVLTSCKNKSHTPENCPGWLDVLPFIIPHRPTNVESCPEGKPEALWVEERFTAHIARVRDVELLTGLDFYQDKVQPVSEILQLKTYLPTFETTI

Autotaxin (Homo sapiens) = Autotaxin (Homo sapiens) (UniProt Q13822); test: Inhibition of human secreted NPP2 expressed in COS7 cells assessed as production of p-nitrophenol using pnp-TMP as the substrate at 100 uM after 15 mins by malachite green reagent method; assay type: cell-based; conditions: COS-7
Procedure, shortened: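 Human NPP1, NPP2 (membrane lysate or conditioned medium for the secreted form) or NPP3 from transfected COS-7 cells, preincubated 3 min at 37 °C in 50 mM Tris pH 8.5 buffer with CaCl2, NaCl and KCl. Substrate and inhibitor both at 100 μM final. pnp-TMP: p-nitrophenol read at 405 nm at 15 min. ATP or Ap5A: stopped at 30 min with perchloric acid, then HPLC. Results as % residual activity versus control; three to six experiments in triplicate.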

[2] = target: T2, Ectonucleotide pyrophosphatase/phosphodiesterase family member 1 (Homo sapiens) (UniProt P22413); test: Inhibition of human NPP1 expressed in COS7 cells assessed as amount of inorganic phosphate released using ATP as the substrate at 100 uM after 15 mins by malachite green reagent method; assay type: cell-based; conditions: COS-7
T2 sequence (whole entry): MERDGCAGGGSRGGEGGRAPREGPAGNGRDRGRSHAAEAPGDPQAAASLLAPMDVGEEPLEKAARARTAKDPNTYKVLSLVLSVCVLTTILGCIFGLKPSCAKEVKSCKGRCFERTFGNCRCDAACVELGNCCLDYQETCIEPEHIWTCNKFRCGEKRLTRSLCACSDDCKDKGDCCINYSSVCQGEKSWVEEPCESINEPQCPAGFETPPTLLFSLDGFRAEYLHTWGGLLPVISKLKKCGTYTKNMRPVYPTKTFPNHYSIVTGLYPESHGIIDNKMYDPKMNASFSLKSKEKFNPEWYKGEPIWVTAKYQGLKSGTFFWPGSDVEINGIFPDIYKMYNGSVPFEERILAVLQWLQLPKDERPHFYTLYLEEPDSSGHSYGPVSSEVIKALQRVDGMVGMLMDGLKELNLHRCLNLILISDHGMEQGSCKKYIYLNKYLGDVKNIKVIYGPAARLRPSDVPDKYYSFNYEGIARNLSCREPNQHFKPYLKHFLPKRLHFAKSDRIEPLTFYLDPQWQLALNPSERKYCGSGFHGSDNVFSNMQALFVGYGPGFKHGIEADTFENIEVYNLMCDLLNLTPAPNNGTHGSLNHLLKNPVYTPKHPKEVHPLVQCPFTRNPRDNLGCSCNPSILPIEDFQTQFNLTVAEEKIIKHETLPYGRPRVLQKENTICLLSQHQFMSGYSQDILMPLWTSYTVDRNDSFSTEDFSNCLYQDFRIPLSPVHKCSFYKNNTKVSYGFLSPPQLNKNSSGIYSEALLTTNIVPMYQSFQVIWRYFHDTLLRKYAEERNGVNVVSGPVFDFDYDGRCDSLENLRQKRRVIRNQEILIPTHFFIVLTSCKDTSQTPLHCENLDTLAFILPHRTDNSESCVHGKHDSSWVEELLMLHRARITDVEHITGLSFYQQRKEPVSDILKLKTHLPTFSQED

[3] = target: T1, Ectonucleotide pyrophosphatase/phosphodiesterase family member 3 (Homo sapiens); test: Inhibition of human NPP3 expressed in COS7 cells assessed as production of p-nitrophenol using Ap5A as the substrate at 100 uM after 30 mins […]; assay type: cell-based; conditions: COS-7
P2Y purinoceptor 1 = P2Y purinoceptor 1 (Homo sapiens, UniProt P47900); test: Agonist activity at GFP tagged-human P2Y1 receptor expressed in human 1321N1 cells assessed as elevation in calcium level after 30 mins by fluorescence spectrophotometric analysis; assay type: functional, cell-based
P2Y purinoceptor 1, sequence (P47900 whole entry): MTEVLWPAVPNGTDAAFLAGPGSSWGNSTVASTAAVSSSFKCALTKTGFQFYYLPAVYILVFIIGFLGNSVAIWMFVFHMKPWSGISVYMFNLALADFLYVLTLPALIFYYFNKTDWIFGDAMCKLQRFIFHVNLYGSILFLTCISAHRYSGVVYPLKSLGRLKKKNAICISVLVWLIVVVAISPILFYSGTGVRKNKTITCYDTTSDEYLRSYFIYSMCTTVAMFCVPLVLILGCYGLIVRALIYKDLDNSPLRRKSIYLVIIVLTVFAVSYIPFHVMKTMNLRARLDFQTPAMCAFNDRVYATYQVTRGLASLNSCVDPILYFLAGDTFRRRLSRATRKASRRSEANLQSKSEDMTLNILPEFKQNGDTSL

Compound | Activity [1] [%] | inhibition (Autotaxin (Homo sapiens)) [%] | inhibition [2] [%] | inhibition [3] [%] | EC50 (P2Y purinoceptor 1) [µM]
BP(=O)(OP(=O)(O)CP(=O)(O)OC[C@H]1O[C@@H](n2cnc3c(N)ncnc32)C[C@@H]1O)OP(=O)(O)CP(=O)(O)OC[C@H]1O[C@@H](n2cnc3c(N)ncnc32)C[C@@H]1O | 5.5 | 60 | 70 | 10 | ≥ 30
Nc1ncnc2c1ncn2[C@@H]1O[C@H](COP(=O)(O)CP(=O)(O)OP(=O)(O)CP(=O)(O)OC[C@H]2O[C@@H](n3cnc4c(N)ncnc43)[C@H](O)[C@@H]2O)[C@@H](O)[C@H]1O | 11 | 60 | 70 | 10 | 9
Nc1ncnc2c1ncn2[C@H]1C[C@H](O)[C@@H](COP(=O)(O)CP(=O)(O)OP(=O)(O)CP(=O)(O)OC[C@H]2O[C@@H](n3cnc4c(N)ncnc43)C[C@@H]2O)O1 | 5.5 | 60 | > 90 | 10 | 30
BP(=O)(OP(=O)(O)CP(=O)(O)OC[C@H]1O[C@@H](n2cnc3c(N)ncnc32)[C@H](O)[C@@H]1O)OP(=O)(O)CP(=O)(O)OC[C@H]1O[C@@H](n2cnc3c(N)ncnc32)[C@H](O)[C@@H]1O | 12 | 60 | > 90 | 10 | 0.3
